Data set [1] relates to Staphylococcus aureus. Description: Antibacterial activity against methicillin-resistant Staphylococcus aureus ATCC 33591. Format: functional. An outline of the steps:
(§1)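 Broth microdilution in TSB. Strains were grown 16 h, subcultured 6 h to log phase, then diluted to 10^6 CFU/mL by OD600. Compound came from a 5 mg/mL DMSO stock diluted in TSB and serially diluted, top final concentration 25 μg/mL. MIC was the lowest concentration giving complete growth inhibition. Done ≥3 times in duplicate.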

Data set [2] relates to Staphylococcus epidermidis. Description: Antibacterial activity against methicillin-resistant Staphylococcus epidermidis RP62A. Type of data set: functional. An outline of the steps: as §1
Data set [3] has as its system Escherichia coli. Description: Antibacterial activity against Escherichia coli ATCC 25922. Type of data set: functional. The essentials: (§2)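 Broth microdilution in TSB. Stocks at 5 mg/mL in DMSO diluted with TSB to 100 μg/mL, then serially diluted; highest test concentration 25 μg/mL. Bacteria grown 16 h, subcultured 6 h to log phase, adjusted to 10^6 CFU/mL by OD600. MIC = lowest concentration giving complete growth inhibition. At least three repeats, each in duplicate.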

Data set [4] concerns Klebsiella pneumoniae. Description: Antibacterial activity against Klebsiella pneumoniae ATCC 13383. Type of data set: functional. An outline of the steps: as §2
A short description of data set [5]: Hemolytic activity against mouse RBC measured after 1 hr by microplate reader analysis. Format: ADME, cell-based, Erythrocyte. To be noted: mouse red blood cells (erythrocytes). An outline of the steps: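 Mouse red blood cells collected by centrifugation (500–700g, 10 min), washed three times in PBS, and diluted 20-fold in PBS. Mixed with 2-fold serial dilutions of compound (starting at 1 mg/mL in PBS) and incubated 1 h at 37 °C. After centrifugation, supernatant absorbance read at 540 nm. % hemolysis calculated relative to PBS (0%) and 2% Triton (100%). At least three repeats in duplicate.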

Data set [6] can be described thus: Selectivity ratio of HC50 for hemolytic activity against mouse RBC to MIC for methicillin-resistant Staphylococcus aureus. Type of data set: toxicity. The note with it: mouse red blood cells (erythrocytes). The essentials: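 Mouse RBCs were washed three times in PBS and diluted in 20 volumes of PBS. They were mixed with compound 2-fold serially diluted from 1 mg/mL in PBS, incubated 1 h at 37 °C, then centrifuged; supernatant read at A540. % hemolysis was calculated against PBS (0%) and 2% Triton (100%). Done ≥3 times in duplicate. HC50 was divided by the MRSA MIC.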

For a further data set, the system named is HeLa. Description: Cytotoxicity against human HeLa cells after 24 hrs by MTT assay. Format: cell-based. An outline of the steps: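 HeLa cells seeded at 5 × 10^3 cells/well, attached 24 h at 37 °C, 5% CO2, then exposed to a range of compound concentrations in growth medium for 24 h. Viability read with CCK-8 reagent, absorbance at 490 nm after 1 h. Triplicate wells, three repeats.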

Data set [7] in a line: Selectivity ratio of IC50 for cytotoxicity against human HeLa cells to MIC for methicillin-resistant Staphylococcus aureus. Format: toxicity, cell-based. An outline of the steps: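 HeLa cells were seeded at 5×10^3/well and allowed to attach for 24 h (37 °C, 5% CO2). They were then exposed 24 h to a range of compound concentrations in growth medium. Viability was read by CCK-8 (1 h, absorbance 490 nm). Triplicate wells, three repeats. IC50 was divided by the MRSA MIC.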

Data set [8] concerns Klebsiella pneumoniae. Description: Antibacterial activity against Klebsiella pneumoniae ATCC 13383 in presence of monovalent Na+ and K+. Format: functional. An outline of the steps: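 MIC by the standard broth dilution method, in medium made by dissolving TSB powder in 1× PBS (7.5 g per 250 mL), autoclaved, to supply Na+ and K+. Inoculum of log-phase bacteria at 10^6 CFU/mL. MIC = lowest concentration completely inhibiting growth.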

For data set [9], the system named is Staphylococcus aureus. Description: Antibacterial activity against methicillin-resistant Staphylococcus aureus ATCC 33591 in presence of divalent Ca2+. Format: functional. An outline of the steps:
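MIC set up as in the standard TSB broth microdilution (log-phase inoculum at 10^6 CFU/mL, complete growth inhibition end point). The medium was TSB prepared in DI water with CaCl2 added to 2 mM.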

Data set [10] has as its system Klebsiella pneumoniae. Description: Antibacterial activity against Klebsiella pneumoniae ATCC 13383 in presence of divalent Ca2+. Format: functional. An outline of the steps: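 MIC by the standard TSB broth dilution method, in TSB made with DI water and supplemented with CaCl2 to 2 mM. Inoculum of log-phase bacteria at 10^6 CFU/mL. MIC = lowest concentration completely inhibiting growth.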

Data set [11] deals with Staphylococcus aureus. Description: Bactericidal activity against methicillin-resistant Staphylococcus aureus ATCC 33591 at 24 to 48 microg/ml measured upto 60 mins by time kill assay. Format: functional, organism-based. To be noted: dose microg/ml 24-48, time min <=60. The essentials: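 Mid-log MRSA (overnight culture in TSB at 37 °C with shaking, then 6 h subculture) at 10^6 CFU/mL was exposed to 6, 12, 24 or 48 μg/mL at 37 °C for 10, 30, 60 and 120 min. Samples were diluted 10^2-fold, plated on TSB agar, incubated 20 h at 37 °C, and colonies counted. Untreated control; three repeats.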

Data set [12] has as its system Escherichia coli. Description: Bactericidal activity against Escherichia coli ATCC 25922 at 24 to 48 microg/ml measured after 30 mins by time kill assay. Type of data set: functional, organism-based. The note with it: dose microg/ml 24-48, time 30.0 min. An outline of the steps:
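Mid-log bacteria at 10^6 CFU/mL incubated with compound (12, 24, 48 μg/mL) at 37 °C for 10, 30, 60, 120 min; untreated control. Mixtures diluted 10^4-fold, plated on TSB agar, incubated 20 h at 37 °C, colonies counted and plotted against time. Three repeats.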

Data set [13] concerns Cell membrane. Description: Induction of cell membrane disruption in Escherichia coli ATCC 25922 assessed as propidium iodide-positive cells at 2 times MIC after 2 hrs by fluorescence microscopic analysis. Format: subcellular. The essentials: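 Bacteria from a 10^6 CFU/mL suspension diluted 100-fold and treated with compound at 2 × MIC for 2 h. Cells pelleted (4000g, 15 min, 4 °C), washed three times in PBS, and stained 15 min with PI (5 μg/mL) and DAPI (10 μg/mL). Imaged by oil-immersion fluorescence microscopy; untreated controls included. Three repeats in duplicate.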

The test system of data set [14] is Cell membrane. Description: Induction of cell membrane disruption in methicillin-resistant Staphylococcus aureus ATCC 33591 assessed as propidium iodide-positive cells at 2 times MIC after 2 hrs by fluorescence microscopic analysis. Format: subcellular. An outline of the steps: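 A 10^6 CFU/mL suspension was diluted 100-fold and treated at 2× MIC for 2 h. Cells were pelleted (4000g, 15 min, 4 °C), washed three times in PBS, then stained 15 min with PI (5 μg/mL) and DAPI (10 μg/mL). Imaged by oil-immersion fluorescence microscopy alongside an untreated control. Three repeats in duplicate.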

Data set [15] has as its system Cell membrane. Description: Induction of cell membrane depolarization in Escherichia coli ATCC 25922 assessed as increase in fluorescence intensity measured after 30 mins by DiSC3 staining based fluorescence spectroscopic technique. Format: subcellular. An outline of the steps: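 Mid-log E. coli washed in 5 mM HEPES/5 mM glucose and resuspended in HEPES/glucose/100 mM KCl to OD600 about 0.05. DiSC3(5) added (8 μL of a 10 μM solution per 200 μL). Fluorescence (ex 622 nm, em 670 nm) read at room temperature for 30 min, then compound added at 0.5, 1, 2 and 4 × MIC and monitoring continued. Controls: untreated and 1% Triton X-100. Three repeats in duplicate.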

The subject of data set [16] is Staphylococcus aureus. Description: Antibacterial activity against methicillin-resistant Staphylococcus aureus ATCC 33591 measured for 13 passages. Format: functional, organism-based. An outline of the steps: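 Serial-passage resistance test. A first MIC was run by TSB broth microdilution. Bacteria from the well after the last clear well were resuspended to about 10^6 CFU/mL for the next MIC. This was repeated for 13 passages.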

Converted amounts (≈) assume the structure as drawn. The source made the active and inactive calls. The calls are words filed in the database; no cut-off is given here.

The MIC is the lowest concentration that inhibits growth of the organism. Usually HC50 stands for the concentration that lyses half of the red blood cells. A lower HC50 goes with stronger haemolysis. As usually defined, the IC50 is the point on the concentration scale where inhibition reaches its midpoint. High values mean a need for much substance, low ones inhibition by little substance. As to `CCCCCCCCCC(=O)N[C@@H](CCCCN)CN1CC(=O)N(c2ccc(N3CN(C[C@H](CCCCN)NC(=O)CCCCCCCCC)CC3=O)cc2)C1`, the MIC with Staphylococcus aureus [1] was found to be 2 µg/mL (≈ 2.55 µM); in data set [2] it was 5 µg/mL (≈ 6.38 µM); against Escherichia coli [3], 5 µg/mL (≈ 6.38 µM); with Klebsiella pneumoniae [4] it was 5 µg/mL (≈ 6.38 µM); in the data set with Klebsiella pneumoniae [8], 7 µg/mL; in the data set with Staphylococcus aureus [9] it was 2 µg/mL. Further, in the data set with Klebsiella pneumoniae [10], the MIC was 5 µg/mL. Moreover, the HC50 at 1 h in [5] is > 250 µg/mL. The selectivity ratio in data set [6] is > 125; in data set [7] it was > 38. Also, the IC50 with HeLa is 74.8 µg/mL (≈ 95.5 µM). Further, the result with Staphylococcus aureus [11], in the data set with Escherichia coli [12], with Cell membrane [13], in the data set with Cell membrane [14] and in the data set on Staphylococcus aureus [16] was Active. For the same molecule, in the data set with Cell membrane [15], the Activity result was “Dose-dependent effect”.
